procasp3 activ – activates human procaspase-3 | P42574 | recombinant procaspase-3 D3A, Ac-DEVD-pNA absorbance 405 nm | activation, % at 8.5 µM | 330,000 compounds, 0.11% hits | AID 463141;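 active = activation above the mean of all tested compounds plus 3 SD, cut at about 21% in these data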;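 also: 0% = DMSO alone and 100% = DMSO wells spiked with extra 5 µM PC-3 D3A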
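material = Procaspase-3 D3A mutant | probe or stimulus = Ac-DEVD-pNA | compound = single dose, 8.5 µM nominal compound, 0.8% DMSO | timing = 1 h preincubation, 2 h reaction | measured by = 405 nm absorbance of p-nitroaniline, reads at 0 and 120 min | benchmarks = DMSO-only low control, 5 µM PC-3 D3A high control | repeats = singlicate, each compound tested once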
PLCg1 inh – inhibitors of human phospholipase C gamma1. inhibition, % at 12.2 µM. 370,000 compounds, 0.84% hits. purified PLC-gamma1, fluorogenic substrate, fluorescence. AID 720700. P19174; in the data active = inhibition above about 9.5%
PLC-beta3 inh – PLC-beta3 (human) inhibition, primary screen. Q01970. Purified PLC-beta3, fluorogenic substrate, fluorescence. inhibition, % at 12.2 µM. 370,000 compounds, 0.18% hits; in the data active = inhibition above about 11%;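 also: 0% = median of compound wells on plate and 100% = full blocker control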
HGIII-sPLA2 inh – Inhibits HGIII-sPLA2 liposome hydrolysis, primary screen; Q9NZ20; QFRET BODIPY PC-A2 liposome hydrolysis, fluorescence; inhibition, % at 12.2 µM; 370,000 compounds, 0.56% hits; AID 743126;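 active = inhibition above mean plus 3 SD of compounds lying within the high and low control bounds, cut at about 19% in these data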;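 also: 0% = median of test compound wells and 100% = no enzyme DMSO wells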
Target sequence (Q9NZ20 whole entry, looked up): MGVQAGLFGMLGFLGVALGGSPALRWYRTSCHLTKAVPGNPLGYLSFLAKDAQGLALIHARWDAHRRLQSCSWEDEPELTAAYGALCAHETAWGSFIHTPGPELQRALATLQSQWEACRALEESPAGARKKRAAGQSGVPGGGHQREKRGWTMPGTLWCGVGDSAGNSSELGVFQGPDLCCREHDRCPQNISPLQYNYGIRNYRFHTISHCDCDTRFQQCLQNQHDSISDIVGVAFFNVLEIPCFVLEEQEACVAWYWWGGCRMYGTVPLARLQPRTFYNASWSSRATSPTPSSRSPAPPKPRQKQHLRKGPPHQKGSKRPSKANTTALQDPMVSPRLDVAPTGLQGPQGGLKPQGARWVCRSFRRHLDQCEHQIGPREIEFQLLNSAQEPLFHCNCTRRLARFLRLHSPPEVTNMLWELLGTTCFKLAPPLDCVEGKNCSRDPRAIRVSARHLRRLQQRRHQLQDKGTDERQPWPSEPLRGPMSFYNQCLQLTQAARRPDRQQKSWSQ
procasp7 counter – counter-screen: procaspase-7 (human) activation; P55210; AID 463210; activation, % at 8.5 µM; recombinant procaspase-7, Ac-DEVD-pNA absorbance 405 nm; D23A/D198A/D206A triple mutant, cannot self-cleave; scale: DMSO 0, 5 µM enzyme 100; 330,000 compounds, 0.093% hits;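 active = percent activation above the screen-wide mean plus 3 SD, cut at about 25% in these data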
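Replicates: singlicate. Assay system: Procaspase-7 triple mutant (PC-7 D3A). Signal: 405 nm absorbance of p-nitroaniline. Times: 1 h preincubation, 2 h reaction. Buffer or medium: Zinc-free HEPES pH 7.4 with 300 mM NaCl, 0.01% Triton X-100. Also added: DEVD-pNA substrate. Benchmarks: DMSO wells as 0%, DMSO with 5 µM added PC-7 as 100%.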
hGIII sPLA2 conf – human GIII-sPLA2 inhibition, confirmation; shares compounds with HGIII-sPLA2 inh; recombinant hGIII-sPLA2, BODIPY PC-A2 QFRET fluorescence; inhibition, % at 12.2 µM; 2,000 compounds, 34% hits; AID 743280;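 active = mean inhibition across triplicates above the hit cutoff set in the earlier primary screen, cut at about 19% in these data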;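 also: 0% = enzyme with DMSO and 100% = DMSO wells lacking enzyme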
BODIPY interf – 535nm fluorescence interference, HGIII-sPLA2 counter-screen; shares compounds with HGIII-sPLA2 inh; BODIPY FL product fluorescence interference, QFRET; inhibition, % at 12.2 µM; 2,000 compounds, 8.5% hits; AID 743282;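 active = average inhibition above the solvent-only control mean plus 3 SD, cut at about 6% in these data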;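 also: 0% = DMSO with substrate plus product and 100% = DMSO with substrate alone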
535nm interf DR – interferes with 535nm fluorescence in dose response counter-screen; BODIPY FL product fluorescence interference, cell-free; 240 tested, under 10 active; AID 743455; IC50, µM; shares compounds with HGIII-sPLA2 inh;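 active = IC50 at or below 10 µM; inactive = IC50 above 10 µM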
Active calls of the source: *; i = inactive; . = no result shown. Only some compounds are listed: those with a hit (about 1.6% of all), similar ones and a draw of the others.

SMILES	procasp3 activ	PLCg1 inh	PLC-beta3 inh	HGIII-sPLA2 inh	procasp7 counter	hGIII sPLA2 conf	BODIPY interf	others
O=C(COC(=O)c1ccc(O)cc1O)NC12CC3CC(CC(C3)C1)C2	7	7	-1	-39	5	.	.
CC(C)CC(=O)NC(=S)Nc1ccc(CN2CCOCC2)cc1	0	1	-7	6	-4	.	.
C#CC[N+](C)(C)CCCCCCCCCC	6	6	2	19*	2	1	-15
CCNC(=S)NNC(=O)c1c(Cl)c(C)nn1C	6	-1	-1	21*	1	9	-4
O=C(Nc1ccc(N2CCCCCC2)cc1)c1ccc[nH]1	-2	-3	-12	22*	-6	34*	-6	535nm interf DR=>122
CCOC(=O)c1sc(=S)n(C)c1NC(=O)c1ccccc1C	-14	4	1	24*	-7	5	-6
COc1ccc(N(CC(=O)Nc2cccc(OC)c2)S(=O)(=O)c2c(C)nn(C)c2C)cc1	1	0	-2	-9	4	.	.
Cc1cccc(C)c1NC(=O)CSc1nnc(Cc2ccccc2)o1	-3	0	0	2	-6	.	.
O=C(NNC(=O)c1ccc2ccccc2c1O)NC1CCCCC1	.	-40	-75	26*	.	18	1
Cc1ccc(S(=O)(=O)NC(=O)C2(C)CCN2C(=O)c2ccccc2CCc2ccccc2)cc1 (stereo unspecified)	.	-2	-2	-16	.	.	.
O=C(NCCCn1ccnc1)c1[nH]c(C(F)(F)F)nc1-c1ccccc1	.	-2	-3	9	.	.	.
O=C1OC(c2ccccc2)/C(=C(/O)c2ccc(Cl)cc2)C1=O (stereo unspecified)	-9	8	-5	22*	16	-39	-3
CN(C)c1ccc(C=c2c3cc([N+](=O)[O-])ccc3n3c2cc(-c2ccccc2)[n+]3C)cc1	.	5	9	48*	.	98*	-9	535nm interf DR=>122
Cc1cccc(NC(=S)NNC(=O)c2ccccc2OC(F)F)c1	0	2	-1	23*	-9	36*	-4
Cc1cc(Br)cc(C)c1NC(=O)c1ccccc1[N+](=O)[O-]	7	2	-5	21*	-1	4	-7
CCOCCCNC(=O)C1CCN(S(=O)(=O)N2CCCCC2)CC1	0	-1	1	3	-4	.	.
CC(C)C(=O)Nc1cccc(C(=O)NCc2ccc3c(c2)OCO3)c1	-5	.	.	.	-3	.	.
Cc1[nH]c2ccc(-c3n[nH]c(=S)n3C)cc2c1C	-21	-4	-4	21*	-6	26*	4
C=C(C)c1cccc(C(C)(C)NC(=O)Nc2ccccc2OCC)c1	-1	1	3	21*	-4	0	-7
COc1ccc(NC(=O)Nc2cnccn2)cc1	-1	0	-7	22*	3	2	-4
O=C(C[C@@H]1CC[C@@H]2[C@H](COC[C@H](O)CN2C(=O)Nc2ccc(F)cc2)O1)NCCc1ccncc1	.	1	0	14	.	.	.
Cc1ccc(S(=O)(=O)N2C[C@]3(O)C[C@@H]4C(=O)N(c5ccccc5)C(=O)[C@@H]4C[C@]3(OC(=O)NCC3CCCCC3)C2)cc1	.	3	1	-9	.	.	.
CC(=O)c1cccc(NC(=O)Nc2ccccc2)c1	5	3	-2	-9	9	.	.
Cc1onc(-c2ccccc2)c1C(=O)NN=Cc1cc(Cl)cc(Cl)c1O	.	i	i	22*	.	17	11*
COc1ccc(OC)c(C(=O)N(C[C@H]2CC[C@@H]([C@@H]3CC[C@H](CO)O3)O2)C(C(=O)NC(C)(C)C)c2ccc(-c3ccccc3)cc2)c1 (stereo partly specified)	3	0	-3	-4	-13	.	.
SMILES	procasp3 activ	PLCg1 inh	PLC-beta3 inh	HGIII-sPLA2 inh	procasp7 counter	hGIII sPLA2 conf	BODIPY interf	others
C[C@H](O)[C@@H]1CN2CCc3c([nH]c4ccc(-c5ccc6c(c5)OCO6)cc34)[C@@H]2C[C@@H]1N(C)C(=O)Nc1cc(Cl)cc(Cl)c1	.	-36	-43	-9	.	.	.
CSc1ccc(C=Nn2c(-c3cc(C)[nH]n3)n[nH]c2=S)cc1	.	-5	-2	6	.	.	.
CCN(CC)S(=O)(=O)c1ccc(C)c(NC(=O)COc2ccc3c(C)cc(=O)oc3c2)c1	6	-1	3	20*	-6	-12	-11
Clc1ccc(-c2csc(N3CCCCCC3)n2)cc1	-9	-1	8	23*	6	27*	6.7*
CC(C)(C)OC(=O)NC(=NCCCc1cn(CC(=O)N2CCN(C(=O)OC(C)(C)C)CC2)nn1)NC(=O)OC(C)(C)C	7	0	3	3	12	.	.
COc1cc(Cl)ccc1OCc1cc(C(=O)N2C[C@]3(C)C[C@H]2CC(C)(C)C3)no1	-6	-1	-2	-8	12	.	.
O=c1c2ccccc2cnn1Cc1n[nH]c(=S)n1C1CC2CCC1C2 (stereo unspecified)	-8	1	-5	26*	-6	21*	0
c1ccc(-c2csc(-c3ccc(-c4csnn4)cc3)n2)cc1	-1	3	0	21*	6	-1	-1
Cc1ccc2c(c1)c1c3n2CCN(C=O)C3CCC1 (stereo unspecified)	8	-53	-72	13	-6	.	.
CCC(=O)Nc1c(C#N)c2nc3ccccc3nc2n1C1CCCCC1	4	-61	-79	6	5	.	.
C1=CCC(CN2CCN(C3CCCCCC3)CC2)CC1 (stereo unspecified)	4	7	-4	20*	-5	0	-14
Cc1nc(C(F)(F)F)ccc1C(=O)N1CCC1(C)C(=O)NS(=O)(=O)c1cccc(Cl)c1 (stereo unspecified)	.	1	3	-1	.	.	.
Nc1[nH]n(-c2ccccc2)c(=O)c1N=Nc1ccccc1	-7	3	-6	23*	-4	33*	6.3*
COc1ccc(C(=O)NNC(=S)NC(=O)c2ccc(OC)cc2)cc1	-1	0	-4	20*	-3	26*	-10
Cc1ccc2c(c1)C(=O)C(=O)N2Cc1ccc(Cl)cc1	9	-4	-5	21*	-2	23*	1
CCCP(=O)(CCC)CCP(=O)(c1ccccc1)c1ccccc1	-3	-1	0	20*	-10	4	-11
CSc1nc(N)c(C#N)c(-c2ccc(Cl)cc2)c1C#N	-5	-34	-51	22*	8	24*	-5

Screening data from PubChem BioAssay.
